Source: ChEMBL document CHEMBL1687936, “Radiosynthesis and biological evaluation of L- and D-S-(3-[18F]fluoropropyl)homocysteine for tumor imaging using positron emission tomography” (J Med Chem, 2011)

What was measured:
Pancreas [1] = assay: Biodistribution in pancreas of BALB/c nude mouse xenografted with human A375 cells at 0.8 to 1 MBq, iv after 15 mins by gamma-counter; type: ADME, organism-based, A-375; details: in vivo, 0.25 h
Outline: (§1)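 Female Balb/c nude mice with s.c. A375 flank tumors, studied 26 days after tumor induction. Tracer 0.8-1 MBq in 100 μL saline given i.v. Groups of n = 5 killed at 15, 30, 60 and 120 min. Organs weighed and counted in a γ-counter against dilutions of the injected dose. Values are % ID/g wet tissue, mean ± SD.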

Blood [2] = assay: Biodistribution in blood of BALB/c nude mouse xenografted with human A375 cells at 0.8 to 1 MBq, iv after 30 mins by gamma-counter; type: ADME, organism-based, A-375; details: in vivo, 0.5 h; outline: as §1
Bone [3] = assay: Biodistribution in bone of BALB/c nude mouse xenografted with human A375 cells at 0.8 to 1 MBq, iv after 30 mins by gamma-counter; type: ADME, organism-based, Bone element, A-375; details: in vivo, 0.5 h; outline: as §1
Bone [4] = assay: Biodistribution in bone of BALB/c nude mouse xenografted with human A375 cells at 0.8 to 1 MBq, iv after 60 mins by gamma-counter; type: ADME, organism-based, Bone element, A-375; details: in vivo, 1 h; outline: as §1
Lung [5] = assay: Biodistribution in lungs of BALB/c nude mouse xenografted with human A375 cells at 0.8 to 1 MBq, iv after 30 mins by gamma-counter; type: ADME, organism-based, A-375; details: in vivo, 0.5 h; outline: as §1
Kidney [6] = assay: Biodistribution in kidney of BALB/c nude mouse xenografted with human A375 cells at 0.8 to 1 MBq, iv after 30 mins by gamma-counter; type: ADME, organism-based, A-375; details: in vivo, 0.5 h; outline: as §1
Pancreas [7] = assay: Metabolic stability in pancreas of BALB/c nude mouse xenografted with human A375 cells assessed as radioactivity after 1 hrs by HPLC analysis; type: ADME, tissue-based, A-375; details: in vivo
Outline: (§2)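 A375-tumored Balb/c nude mice received 18-20 MBq tracer iv. Plasma and urine were spiked with unlabeled FPHCys and KF and injected directly; tissues were sonicated in saline with carrier and centrifuged at 6000g. Radio-HPLC on C18 with methanol/phosphate buffer pH 6 gave intact fraction as authentic peak over total activity, at 0.25, 1 and 2 h.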

Brain [8] = assay: Biodistribution in brain of BALB/c nude mouse xenografted with human A375 cells at 0.8 to 1 MBq, iv after 15 mins by gamma-counter; type: ADME, organism-based, A-375; details: in vivo, 0.25 h; outline: as §1
Lung [9] = assay: Biodistribution in lungs of BALB/c nude mouse xenografted with human A375 cells at 0.8 to 1 MBq, iv after 60 mins by gamma-counter; type: ADME, organism-based, A-375; details: in vivo, 1 h; outline: as §1
Heart [10] = assay: Biodistribution in heart of BALB/c nude mouse xenografted with human A375 cells at 0.8 to 1 MBq, iv after 60 mins by gamma-counter; type: ADME, organism-based, A-375; details: in vivo, 1 h; outline: as §1
Brain [11] = assay: Biodistribution in brain of BALB/c nude mouse xenografted with human A375 cells at 0.8 to 1 MBq, iv after 60 mins by gamma-counter; type: ADME, organism-based, A-375; details: in vivo, 1 h; outline: as §1
Brain [12] = assay: Metabolic stability in brain of BALB/c nude mouse xenografted with human A375 cells assessed as radioactivity after 1 hrs by HPLC analysis; type: ADME, tissue-based, A-375; details: in vivo; outline: as §2
Heart [13] = assay: Biodistribution in heart of BALB/c nude mouse xenografted with human A375 cells at 0.8 to 1 MBq, iv after 120 mins by gamma-counter; type: ADME, organism-based, A-375; details: in vivo, 2 h; outline: as §1
Kidney [14] = assay: Biodistribution in kidney of BALB/c nude mouse xenografted with human A375 cells after 60 mins by PET/CT imaging; type: ADME, organism-based, A-375; details: in vivo, 1 h
Outline: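 Female Balb/c nude mice with A375 tumors (1×10^6 cells in Ca/Mg-free PBS injected s.c. in left flank at 6 weeks old). Mice under isoflurane in oxygen. 10 min CT scan, then 18-20 MBq tracer in 100 μL saline given i.v. with a 2 h PET acquisition. Coronal images at 60 min postinjection; n = 3.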

Muscle tissue [15] = assay: Biodistribution in muscle of BALB/c nude mouse xenografted with human A375 cells at 0.8 to 1 MBq, iv after 30 mins by gamma-counter; type: ADME, organism-based, A-375; details: in vivo, 0.5 h; outline: as §1
Plasma = assay: Drug level in plasma of BALB/c nude mouse xenografted with human A375 cells assessed as radioactivity in protein fractions after 0.25 to 2 hrs; type: ADME, cell-free, A-375; details: in vivo
Outline: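 Female Balb/c nude mice bore subcutaneous A375 flank tumors and received 18-20 MBq tracer iv. Plasma or tissue was sonicated in 10% TCA with unlabeled FPHCys and KF, then centrifuged at 6000g; the pellet was re-extracted twice. Protein-bound fraction is pellet versus supernatant radioactivity, sampled at 0.25, 1 and 2 h.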

HT-29 [16] = assay: Cellular uptake in human HT-29 cells assessed as accumulation per 10^5 cells after 4 hours by gamma-counter; type: ADME, cell-based; details: ht-29, 4 h
Outline: (§3)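 Cells seeded at 2.5 × 10^5 per well in RPMI-1640 with 10% FBS and 2 mM L-glutamine, attached overnight, then washed with warm PBS. Incubated at 37 °C with 0.37 MBq [18F]tracer in PBS for 2–240 min. Cells washed with ice-cold PBS, lysed in 0.2 N NaOH and counted by γ-counter. Read as % applied dose per 10^5 cells, decay-corrected, n = 3.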

A-375 [17] = assay: Cellular uptake in human A375 cells assessed as accumulation per 10^5 cells after 60 mins by gamma-counter; type: ADME, cell-based; details: a-375, 1 h; outline: as §3
Muscle tissue [18] = assay: Biodistribution in muscle of BALB/c nude mouse xenografted with human A375 cells at 0.8 to 1 MBq, iv after 15 mins by gamma-counter; type: ADME, organism-based, A-375; details: in vivo, 0.25 h; outline: as §1
Blood [19] = assay: Biodistribution in blood of BALB/c nude mouse xenografted with human A375 cells at 0.8 to 1 MBq, iv after 15 mins by gamma-counter; type: ADME, organism-based, A-375; details: in vivo, 0.25 h; outline: as §1
Brain [20] = assay: Biodistribution in brain of BALB/c nude mouse xenografted with human A375 cells at 0.8 to 1 MBq, iv after 120 mins by gamma-counter; type: ADME, organism-based, A-375; details: in vivo, 2 h; outline: as §1
Bone [21] = assay: Biodistribution in bone of BALB/c nude mouse xenografted with human A375 cells at 0.8 to 1 MBq, iv after 15 mins by gamma-counter; type: ADME, organism-based, Bone element, A-375; details: in vivo, 0.25 h; outline: as §1
HT-29 [22] = assay: Drug uptake in human HT-29 cells in presence of amino acid transport system A inhibitor MeAIB; type: ADME, cell-based
Outline: (§4)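 Cells were prepared as for the uptake assay and preincubated at 37 °C with inhibitor at 12.5 mmol/L in PBS; controls received PBS. 0.37 MBq [18F]tracer was added and incubated 30 min at 37 °C. Cells were washed cold, lysed and γ-counted. Uptake is given as % of the control group, n = 3.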

Kidney [23] = assay: Biodistribution in kidney of BALB/c nude mouse xenografted with human A375 cells at 0.8 to 1 MBq, iv after 120 mins by gamma-counter; type: ADME, organism-based, A-375; details: in vivo, 2 h; outline: as §1
[24] = Metabolic stability in human A375 cells xenografted in BALB/c nude mouse assessed as radioactivity after 2 by HPLC analysis; type: ADME, cell-based, A-375; details: in vivo; outline: as §2
A-375 [25] = assay: Cellular uptake in human A375 cells assessed as accumulation per 10^5 cells after 15 to 60 mins by gamma-counter; type: ADME, cell-based; outline: as §3
HT-29 [26] = assay: Drug uptake in human HT-29 cells in presence of amino acid transport system L inhibitor BCH; type: ADME, cell-based; outline: as §4
A-375 [27] = assay: Drug uptake in human A375 cells in presence of amino acid transport system L inhibitor BCH; type: ADME, cell-based; outline: as §4

Structure (SMILES)	Drug uptake (Pancreas [1])	Drug uptake (Blood [2])	Drug uptake (Bone [3])	Drug uptake (Bone [4])	Drug uptake (Lung [5])	Drug uptake (Kidney [6])	Drug uptake (Brain [8])	Drug uptake (Lung [9])	Drug uptake (Heart [10])	Drug uptake (Brain [11])	Stability (Brain [12])	Drug uptake (Heart [13])	Drug uptake (Kidney [14])	Drug uptake (Muscle tissue [15])	Drug uptake (Plasma)	Drug uptake (HT-29 [16])	Drug uptake (Muscle tissue [18])	Drug uptake (Blood [19])	Drug uptake (Brain [20])	Drug uptake (Bone [21])	also measured
Cl.N[C@@H](CCSCCC[18F])C(=O)O	14.3 % ID/g	4.44 % ID/g	3.5 % ID/g	2.31 % ID/g	5.07 % ID/g	12.6 % ID/g	3.13 % ID/g	2.62 % ID/g	2.32 % ID/g	1.3 % ID/g	90%	1.37 % ID/g	Active	4.2 % ID/g	1%	2%	4.12 % ID/g	5.17 % ID/g	2.57 % ID/g	3.33 % ID/g	Stability (Pancreas [7]): 30%; Drug uptake (A-375 [17]): 9%; Drug uptake (HT-29 [22]): Active; Drug uptake (Kidney [23]): 3.92 % ID/g; Stability [24]: 78%
Cl.N[C@H](CCSCCC[18F])C(=O)O	37.1 % ID/g	2.51 % ID/g	2.29 % ID/g	1.63 % ID/g	2.84 % ID/g	6.49 % ID/g	1.53 % ID/g	1.55 % ID/g	1.16 % ID/g	0.75 % ID/g	90%	0.4 % ID/g	Active	1.97 % ID/g	1%	1.6%	2.12 % ID/g	3.51 % ID/g	0.25 % ID/g	2.55 % ID/g	Drug uptake (A-375 [25]): 6.8%; Drug uptake (HT-29 [26]): Not Active; Drug uptake (A-375 [27]): Not Active; Drug uptake (HT-29 [22]): Active; Drug uptake (Kidney [23]): 1.04 % ID/g
